Experimental data taken from ChEMBL document CHEMBL2176938, “Virtual screening and optimization yield low-nanomolar inhibitors of the tautomerase activity of Plasmodium falciparum macrophage migration inhibitory factor” (J Med Chem, 2012).
pIC50, pKi: −log10 of the molar value.

target: T1, Macrophage migration inhibitory factor homologue (Plasmodium falciparum (isolate 3D7), UniProt Q8I5C5); experiment: Inhibition of recombinant Plasmodium falciparum MIF expressed in Escherichia coli BL21 (DE3) assessed as ketonization of enol form of 4-HPP substrate after 10 mins; conditions: not given
T1 sequence (Q8I5C5 whole entry): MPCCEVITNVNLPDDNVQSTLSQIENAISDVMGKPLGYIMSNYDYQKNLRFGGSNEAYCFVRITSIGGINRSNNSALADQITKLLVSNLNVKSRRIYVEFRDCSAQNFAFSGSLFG
In short: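 PfMIF (75 nM trimer) in 25 mM potassium phosphate pH 7.4, preincubated 10 min with inhibitor at 1.5, 5 and 10 μM; DMSO vehicle 1% final. Started by adding enol 4-HPP (dissolved in absolute EtOH, stored −20°C) at varied concentrations. Enol-to-keto conversion read as fall in absorbance at 306 nm over 90 s; Ki values derived.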

| Ki | Structure (SMILES) | pIC50 |
| --- | --- | --- |
| Not Active | Oc1cccc(Oc2ccc(-c3ccc(O)c(O)c3)cc2)c1 |  |
| Not Active | O=C(O)c1ccccc1C(=O)Nc1ncccc1OCc1ccc(Cl)c(Cl)c1 |  |
| Not Active | CCc1ccc(CNc2ccc(S(N)(=O)=O)cc2)cc1 |  |
| Not Active | CC(=O)c1ccc(-c2ccc(C(=O)N3CCC(C(N)=O)CC3)o2)cc1 |  |
| Not Active | CN1C(=O)N[C@@H](c2ccccc2)C2=C1CN(c1cccc(C(=O)O)c1)C2=O |  |
| Not Active | COc1ccc(C(=O)c2oc3ccccc3c2NC(=O)C(C)C)cc1Cl |  |
| Not Active | Oc1cccc(Oc2ccc(-c3cccc(O)c3)cc2)c1 |  |
| Not Active | COc1ccc(-c2ccc(Oc3cccc(OC)c3)cc2)cc1 |  |
|  | CC(=O)O[C@@H]1C[C@H]2C(C)(C)C(=O)C=C[C@]2(C)[C@H]2CC[C@@]3(C)[C@H](c4ccoc4)C(=O)[C@H]4O[C@]43[C@@]21C [EPOXYAZADIRADIONE] | 5.00 |
| Not Active | CCC[C@H](C(=O)Nc1ccc(F)c(F)c1F)c1ccccc1 |  |
| Not Active | COc1cccc(Oc2ccc(-c3ccc(OC)c(OC)c3)cc2)c1 |  |
| Not Active | CC1(C)CC(=O)C=C(Nc2ccc(S(N)(=O)=O)cc2)C1 |  |
| Not Active | COc1ccc(-c2ccc(Oc3cccc(OC)c3)cn2)cc1 |  |
| Not Active | CNC(=O)c1cccc2cccc(Sc3ccccc3C(=O)O)c12 |  |
| Not Active | Oc1ccc(-c2ccc(Oc3cccc(O)c3)cc2)cc1 |  |
| Not Active | O=C1C(=O)N(CNc2ccc3ccccc3c2)c2ccccc21 |  |
| Not Active | Cc1cc(O)cc(Oc2ccnc(-c3ccc(O)cc3)c2)c1 |  |

| Structure (SMILES) | Ki | pIC50 |
| --- | --- | --- |
| CCc1ccc([C@H]2C[C@H](c3cccc(C)c3)n3ncnc3N2)cc1 | Not Active |  |
| O=C(NCc1ccc(F)cc1F)Nc1cnccc1C(F)(F)F | Not Active |  |
| COc1ccc(Oc2cc(C)nc(-c3ccccc3)n2)cc1 | Not Active |  |
| COc1ccc(-c2cc(Oc3cccc(OC)c3)ccn2)cc1 | Not Active |  |
| COc1ccc(NC(=O)[C@H]2CCC(C)=C(C)[C@@H]2C(=O)O)c(N2CCOCC2)n1 | Not Active |  |
| O=C(O)c1ccccc1C(=O)N(Cc1cccnc1)Cc1ccc(Cl)cc1Cl | Not Active |  |

same assay, conditions: read-out: Ki

| Structure (SMILES) | pKi |
| --- | --- |
| Oc1cccc(Oc2ccc(-c3cccc(O)c3)nc2)c1 | 5.16 |
| N#Cc1cccc(Oc2ccc(-c3cccc(O)c3)nc2)c1 | 6.43 |
| Oc1cccc(Oc2c(F)c(F)nc(N3CCCCC3)c2F)c1 | 4.54 |
| Cc1cc(Oc2cccc(O)c2)cc(-c2ccccc2)n1 | 7.41 |
| COc1ccc(-c2nnc3ccc(Oc4cccc(O)c4)nn23)cc1 | 3.91 |
| Cc1cc(Oc2cccc(C#N)c2)nc(-c2ccccc2)n1 | 5.80 |
| COc1ccc(-c2cc(Oc3cc(C)cc(OC)c3)ccn2)cc1 | 6.43 |
| Cc1cc(Oc2cccc(C#N)c2)cc(N2CCOCC2)n1 | 4.95 |
| Cc1cc(Oc2cccc(O)c2)nc(-c2ccccc2)n1 | 4.71 |
| NC(=O)CSC1=Nc2ccccc2C2=N[C@H](Cc3c[nH]c4ccccc34)C(=O)N12 | 4.60 |
| Oc1cccc(Oc2ccnc(N3CCOCC3)c2)c1 | 4.36 |
| Cc1cc(Oc2ccc(O)cc2)nc(-c2ccccc2)n1 | 4.03 |
| COc1cc(C)cc(Oc2cc(C)nc(N3CCOCC3)c2)c1 | 5.92 |
| COc1cccc(Oc2cc(C)nc(N3CCOCC3)c2)c1 | 7.37 |
| COc1cccc(Oc2ccc(-c3cccc(OC)c3)nc2)c1 | 4.24 |
| COc1cc(C)cc(Oc2ccnc(N3CCOCC3)c2)c1 | 5.25 |
| Oc1cccc(Oc2c(F)c(F)nc(N3CCOCC3)c2F)c1 | 5.07 |
| Oc1ccc(-c2ccc(Oc3cccc(O)c3)cn2)cc1 | 4.17 |
| COc1cc(Cl)cc(Oc2ccnc(N3CCOCC3)c2)c1 | 5.59 |
| CCOc1cccc(Oc2cc(C)nc(N3CCOCC3)c2)c1 | 5.14 |
| COc1cc(OC)cc(Oc2ccnc(N3CCOCC3)c2)c1 | 3.91 |
| COc1cccc(Oc2cc(C)nc(-c3ccccc3)n2)c1 | 5.26 |
| O=C1N=C(Nc2cccc(O)c2)S/C1=C\c1cccc(O)c1 | 4.69 |
| COc1ccc(-c2cc(Oc3cc(C)cc(OC)c3)cc(C)n2)cc1 | 7.42 |
| CCOc1cccc(Oc2ccnc(N3CCOCC3)c2)c1 | 5.16 |
| Oc1cccc(Oc2c(F)c(N3CCOCC3)nc(F)c2Cl)c1 | 4.81 |
| Oc1ccc(-c2cc(Oc3cccc(O)c3)ccn2)cc1 | 5.52 |
| COc1cccc(Oc2ccnc(N3CCOCC3)c2)c1 | 4.64 |
| NS(=O)(=O)c1ccc(NC2=CC(=O)C(=O)c3ccccc32)cc1 | 4.00 |
| COc1cccc(Oc2cc(C)nc(-c3ccccc3)c2)c1 | 5.11 |

target: T2, Macrophage migration inhibitory factor (Homo sapiens, UniProt P14174); experiment: Inhibition of human MIF; conditions: not given
T2 sequence (P14174 whole entry): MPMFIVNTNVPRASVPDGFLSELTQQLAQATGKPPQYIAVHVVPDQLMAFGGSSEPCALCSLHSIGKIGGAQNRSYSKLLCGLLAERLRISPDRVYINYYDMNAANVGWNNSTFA

| Structure (SMILES) | Ki |
| --- | --- |
| COc1cccc(Oc2cc(C)nc(N3CCOCC3)c2)c1 | Not Active |

same assay, conditions: read-out: Ki

| Structure (SMILES) | pKi |
| --- | --- |
| Cc1cc(Oc2cccc(O)c2)cc(-c2ccccc2)n1 | 4.00 |
| COc1ccc(-c2cc(Oc3cc(C)cc(OC)c3)cc(C)n2)cc1 | 3.57 |
